From ChEMBL document CHEMBL2176879, “Identification of HIV-1 inhibitors targeting the nucleocapsid protein” (J Med Chem, 2012) come the findings set out here.

The test system of data set [1] is SUP-T1. The data set can be described thus: Cytotoxicity against human SupT1 cells at 10 uM after 7 days by Trypan Blue dye exclusion analysis. It is filed as cell-based. Particulars: sup-t1, 168 h.
Data set [2] is described as follows: Inhibition of HIV1 NL4-3 N-terminal GST-tagged nucleocapsid protein interaction to FAM-labeled SL-2 DNA expressed in Escherichia coli BL21DE3 by fluorescence polarisation assay. Also on record: species or system Human immunodeficiency virus 1. (In general: Fluorescence polarisation rises when a labelled molecule tumbles more slowly, as on binding a larger partner.)

The subject of data set [3] is Human immunodeficiency virus 1. Kind of data set: Displacement of FAM-labeled SL-2 from HIV1 NL4-3 N-terminal GST-tagged nucleocapsid protein-FAM-labeled SL-2 complex expressed in Escherichia coli BL21DE3 by EMSA analysis. The method in brief:
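Pre-formed complex of GST-p2-NC with fluorescein-labeled SL-2 DNA (15 μM protein, 0.5 μM DNA in PBS, 10 nM ZnCl2) incubated with compound, resolved by native PAGE; free/bound probe quantified by fluorescence gel scanning.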
(In general: A gel shift assay detects complexes by their altered migration in electrophoresis.)

Data set [4] has as its system Human immunodeficiency virus 1. The data set can be described thus: Antiviral activity against HIV1 LAI infected in human CD4+ T cells assessed as reduction of p24 positive T cells at 200 nM treated 3 days before infection measured after 9 days by flow cytometry analysis. It is filed as functional. Particulars: Human immunodeficiency virus 1, LAI, T-cell. In general terms: Flow cytometry measures light scatter and fluorescence of single cells or particles in a stream.

Data set [5] relates to Human immunodeficiency virus 1. The data set can be described thus: Binding affinity to HIV1 Gag protein assessed as change in melting temperature using SYPRO orange by differential scanning fluorimetry analysis. The method in brief:
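5 μM GST-Gag incubated with 5X SYPRO Orange and 5 μM compound in 5 mM HEPES pH 7.5, 150 mM NaCl; heated 35–94 °C at 1 °C/min. Tm from Boltzmann sigmoid fit; ΔTm of 2 °C taken as hit threshold.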

Data set [6] relates to SUP-T1. Kind of data set: Cytotoxicity against human SupT1 cells at 1 uM by Trypan Blue dye exclusion analysis. It is filed as cell-based. Particulars: sup-t1, 1 µM. The method in brief: (§1)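 SupT1 T cells in RPMI1640 with 10 % FBS, 2 mM L-glutamine, 0.1 mM NEAA, 1 mM sodium pyruvate, penicillin/streptomycin, at 37 °C and 5 % CO2. Compounds were dissolved in DMSO and incubated with the cells for several days. Viability was read as dead vs. viable cells by Trypan Blue dye exclusion, counted under a microscope.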

Data set [7] relates to SUP-T1. The data set can be described thus: Cytotoxicity against human SupT1 cells at 0.1 uM after 7 days by Trypan Blue dye exclusion analysis. It counts as cell-based. Particulars: sup-t1, 168 h. The procedure, abridged: as §1
Data set [8] relates to Human immunodeficiency virus 1. The data set can be described thus: Binding affinity to HIV1 NL4-3 N-terminal GST-tagged nucleocapsid protein expressed in Escherichia coli BL21DE3 by resonant waveguide grating-based SRU BIND assay. The method in brief: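 GST-p2-NC (NL4-3, E. coli BL21DE3(pLysS), GSH-purified) immobilized at 5 μM on aldehyde-activated optical biosensor; compounds added at 25 μM in PBS, 1 % DMSO; peak wavelength shift followed over time at room temperature; stoichiometry from expected PWV using ligand/receptor MW ratio and target activity.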

Data set [9] concerns Human immunodeficiency virus 1. The data set can be described thus: Antiviral activity against HIV1 NL4-3 infected in human HeLa cells assessed as drecrease of p24 antigen level after 2 days by CFAR. It is filed as functional, organism-based. The note with it: Human immunodeficiency virus 1, NL4-3, HeLa, 48 h. The procedure, abridged:
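2×10^5 HeLa cells in Opti-MEM given increasing compound concentrations (1 % DMSO controls); after 2 days transiently transfected with 1 μg pNL4-3 plasmid by lipofection. Virus production quantified as p24, expressed relative to DMSO controls; three independent transfections, mean ± s.d.; EC50 derived.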

Data set [10] has as its system SUP-T1. Kind of data set: Cytotoxicity against human SupT1 cells at 30 uM after 6 days by Trypan Blue dye exclusion analysis. It counts as cell-based. Particulars: sup-t1, 144 h. The method in brief:
as §1

Data set [11] concerns SUP-T1. Kind of data set: Cytotoxicity against human SupT1 cells at 0.1 to 1 uM after 7 days by Trypan Blue dye exclusion analysis. It counts as cell-based. The note with it: sup-t1, 168 h.

Calls of active or inactive are those of the source.

As usually defined, the Ki is the dissociation constant of the complex between target and ligand, obtained from inhibition or displacement. A higher Ki goes with weaker binding. As usually defined, the inhibition is how much of the control response was suppressed. In general, ΔTm refers to the change in melting temperature against a reference sample. As for `O=C1NC(=S)S/C1=C\c1cc([N+](=O)[O-])ccc1Sc1ccc(C(F)(F)F)cn1`, the values for the Activity with SUP-T1 [1], with SUP-T1 [6] and in the data set with SUP-T1 [7] were greater than 90%, greater than 70% and 0%, respectively. The affinity in data set [2] corresponds to a Ki of 0.073 µM. Besides, the result in data set [3] and in data set [8] was Active. For the same compound, in data set [4], the inhibition at 0.2 µM was 0%. Also, the shift in melting temperature (ΔTm) in [5] was 2.4 °C.

As for `C/C(=C\c1ccc2c(c1)OCO2)[N+](=O)[O-]`, the Activity in the data set on SUP-T1 [1] is given as greater than 90%; with SUP-T1 [6], greater than 70%; in the data set with SUP-T1 [7] it was 0%. Moreover, in data set [2], the inhibitory constant (Ki) was determined as 0.022 µM. In addition, the outcome in data set [3] and in [8] was Active. Besides, the inhibition at 0.2 µM in data set [4] was 18%. The ΔTm in data set [5] was 3.4 °C.

`O=C1ON=C(c2ccccc2)/C1=C/c1ccc2c(c1)OCO2`: the values for the Activity in the data set on SUP-T1 [1], in the data set with SUP-T1 [6] and in the data set on SUP-T1 [7] were greater than 90%, greater than 70% and 0%, respectively. For the same compound, the Ki in [2] turned out to be 0.02 µM. Also, the result in data set [3] and in data set [8] was Active. Further, the inhibition at 0.2 µM in data set [4] amounted to 33%. The shift in melting temperature (ΔTm) in [5] amounted to 6.3 °C.

By EC50 is commonly meant the concentration needed to bring the measured effect to its halfway point. In the case of `COc1cccc(/C=C2\SC(=S)C(N)C2=O)c1OC` (configuration not stated), in data set [2], the affinity, expressed as Ki, was 0.018 µM. Further, the EC50 in [9] is 3.5 µM. The result in data set [3] and in data set [8] was Active. Also, the Activity in the data set on SUP-T1 [10] is recorded as greater than 70%; in the data set on SUP-T1 [7] it was 0%; in the data set with SUP-T1 [11], less than 3%. In addition, in data set [4], the inhibition at 0.2 µM was found to be 43%. In addition, the thermal shift (ΔTm) in data set [5] was 4.8 °C.

In the case of `CCOc1ccc(/C=C(\C)[N+](=O)[O-])cc1OC`, the Activity in the data set on SUP-T1 [1] is greater than 90%; with SUP-T1 [7] it was 0%; with SUP-T1 [11], less than 3%. The compound also came in with a Ki in [2] of 0.014 µM. Besides, the EC50 in data set [9] turned out to be 0.32 µM. For the same compound, the result in [3] and in [8] was Active. In data set [4], the inhibition at 0.2 µM worked out at 50%. In addition, the ΔTm in data set [5] was 2.2 °C.
